Among the data in ChEMBL document CHEMBL3785089, “Design and Synthesis of Irreversible Analogues of Bardoxolone Methyl for the Identification of Pharmacologically Relevant Targets and Interaction Sites” (J Med Chem, 2016) are CD, Activity and IC50 values, retold here.

For experiment [1], the target named is T1, Nuclear factor erythroid 2-related factor 2 (Rattus norvegicus) (UniProt O54968).
T1 sequence (whole entry): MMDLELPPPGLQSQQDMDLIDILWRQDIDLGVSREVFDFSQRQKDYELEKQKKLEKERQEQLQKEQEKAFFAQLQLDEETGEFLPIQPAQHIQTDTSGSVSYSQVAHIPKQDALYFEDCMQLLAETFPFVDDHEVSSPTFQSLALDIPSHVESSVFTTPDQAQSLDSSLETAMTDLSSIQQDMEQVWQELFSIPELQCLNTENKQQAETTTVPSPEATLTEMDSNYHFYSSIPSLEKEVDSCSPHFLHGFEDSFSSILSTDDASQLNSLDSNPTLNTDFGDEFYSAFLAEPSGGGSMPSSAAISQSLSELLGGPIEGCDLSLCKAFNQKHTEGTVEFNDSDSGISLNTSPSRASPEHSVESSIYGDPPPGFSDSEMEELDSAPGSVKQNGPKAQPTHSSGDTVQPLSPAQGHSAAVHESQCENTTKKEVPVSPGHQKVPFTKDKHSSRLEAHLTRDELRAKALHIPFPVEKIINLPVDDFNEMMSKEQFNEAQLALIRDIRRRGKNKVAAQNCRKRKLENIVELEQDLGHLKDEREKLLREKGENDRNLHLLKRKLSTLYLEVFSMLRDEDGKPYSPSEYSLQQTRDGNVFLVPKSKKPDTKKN
Nature of the experiment: Induction of NRF2 activation in rat H42E cells expressing ARE8L assessed as reporter transgene activity after 24 hrs by luminescence assay. It counts as cell-based. A digest of the protocol: (§1)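 Reporter cells (H4IIE-ARE8L) exposed 24 h to compounds at 0.5% DMSO. Cells washed in PBS, then given 150 µg/mL D-luciferin in PBS for 5 min before reading luminescence. Signal normalised to vehicle-treated cells. The concentration giving a 2-fold rise in reporter activity (CD) was taken from the concentration-response data. Mean ± S.D., n=4.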

Experiment [2] addresses T1, Nuclear factor erythroid 2-related factor 2 (Rattus norvegicus). The experiment is described as follows: Induction of NRF2 activation in rat H42E cells expressing ARE8L assessed as increase in reporter transgene activity after 24 hrs by luminescence assay. It counts as cell-based. A digest of the protocol:
as §1

For experiment [3], the target named is Kelch-like ECH-associated protein 1 (Mus musculus) (UniProt Q9Z2X8). The experiment is described as follows: Binding affinity to mouse V5-tagged Keap1 expressed in HEK293T cells assessed as chemical modification of Cys-257 residue at 100 uM incubated for by LC-MS/MS analysis. It is filed as cell-based. The following applies: HEK-293T. A digest of the protocol:
(§2)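 Mouse Keap1-V5 expressed ectopically in HEK293T cells; cells exposed to 100 µM compound for 1 h. Keap1-V5 immunopurified from lysates, free cysteines capped with iodoacetamide, trypsin-digested overnight at 37 °C, then LC-MS/MS. Modification frequency per cysteine from n=4 independent experiments.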

Experiment [4] deals with Glutathione S-transferase P (Homo sapiens) (UniProt P09211). Nature of the experiment: Binding affinity to recombinant human poly His-tagged GSTP1 expressed in Escherichia coli assessed as chemical modification at Cys-47 at 100:1 compound:protein molar ratio after 24 hrs by LC-MS/MS analysis. A digest of the protocol: (§3)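 Recombinant His-tagged protein (human GSTP1 or mouse Keap1) purified by nickel affinity and incubated on-bead with the stated molar excess of compound for up to 24 h, pH 8.4, 37 °C. Free cysteines capped with 55 mM iodoacetamide for 15 min, trypsin digest overnight at 37 °C, LC-MS/MS detection of adduct mass shifts on peptide y/b ions.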

Experiment [5] deals with Kelch-like ECH-associated protein 1 (Mus musculus) (UniProt Q9Z2X8). The experiment is described as follows: Binding affinity to recombinant mouse poly His-tagged Keap1 expressed in Escherichia coli assessed as chemical modification of Cys-613 residue incubated up to 24 hrs by LC-MS/MS analysis. A digest of the protocol:
as §3

The nature of experiment [6]: Cytotoxicity against rat H42E cells expressing ARE8L assessed as cellular ATP level after 24 hrs by Celltiter-Glo luminescent cell viability assay. It counts as cell-based. The procedure, abridged: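 H4IIE-ARE8L rat hepatoma cells grown in DMEM with 10% FBS, glutamine, HEPES and non-essential amino acids, and exposed 24 h to compounds at 0.5% DMSO. Cellular ATP measured by CellTiter-Glo luminescence and expressed relative to vehicle. Mean ± S.D., n=4.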
In general terms: Cellular ATP, detected with luciferase, serves as a proxy for viable cell number.

A short description of experiment [7]: Thiol reactivity using beta-mercaptoethanol assessed as chemical shifts in presence of triethylamine at 25 degC by NMR spectroscopy.
Experiment [8] concerns the target Glutathione S-transferase P (Homo sapiens) (UniProt P09211). The experiment is described as follows: Binding affinity to recombinant human poly His-tagged GSTP1 expressed in Escherichia coli assessed as chemical modification of Cys-47 residue at 1:1 compound:protein molar ratio after 24 hrs by LC-MS/MS analysis in presence of methyl 2-cyano-3,12-dioxooleana-1,9(11)-dien-28-oate. The procedure, abridged:
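Competition format. His-tagged human GSTP1 was held on-bead at pH 8.4, 37 °C and pre-incubated 1 h with molar excesses of the competitor. The probe was then added at 1:1 molar ratio for another 24 h, with the competitor kept in the buffer. Cysteines capped with iodoacetamide, followed by tryptic digestion and LC-MS/MS of Cys-47 modification.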

The target in experiment [9] is Kelch-like ECH-associated protein 1 (Mus musculus) (UniProt Q9Z2X8). Nature of the experiment: Binding affinity to recombinant mouse poly His-tagged Keap1 expressed in Escherichia coli assessed as chemical modification of Cys-273 residue incubated up to 24 hrs by LC-MS/MS analysis. The procedure, abridged:
as §3

Experiment [10] shares this target. Nature of the experiment: Binding affinity to mouse V5-tagged Keap1 expressed in HEK293T cells assessed as chemical modification of Cys-434 residue at 100 uM incubated for by LC-MS/MS analysis. It is filed as cell-based. The following applies: HEK-293T. A digest of the protocol: as §2
Experiment [11] shares this target. The experiment is described as follows: Binding affinity to mouse V5-tagged Keap1 expressed in HEK293T cells assessed as chemical modification of Cys-273 residue at 100 uM incubated for by LC-MS/MS analysis. It is filed as cell-based. Conditions: HEK-293T. A digest of the protocol:
as §2

Experiment [12] is described as follows: Thiol reactivity using beta-mercaptoethanol assessed as chemical shifts at 25 degC by NMR spectroscopy.
Experiment [13] deals with Kelch-like ECH-associated protein 1 (Mus musculus) (UniProt Q9Z2X8). Nature of the experiment: Binding affinity to recombinant mouse poly His-tagged Keap1 expressed in Escherichia coli assessed as chemical modification of Cys-288 residue incubated up to 24 hrs by LC-MS/MS analysis. A digest of the protocol:
as §3

Experiment [14] shares this target. Nature of the experiment: Binding affinity to recombinant mouse poly His-tagged Keap1 expressed in Escherichia coli assessed as chemical modification of Cys-434 residue incubated up to 24 hrs by LC-MS/MS analysis. The procedure, abridged:
as §3

The target is the same in experiment [15]. The experiment is described as follows: Binding affinity to recombinant mouse poly His-tagged Keap1 expressed in Escherichia coli assessed as chemical modification of Cys-489 residue incubated up to 24 hrs by LC-MS/MS analysis. The procedure, abridged:
as §3

Experiment [16] shares this target. Nature of the experiment: Binding affinity to mouse V5-tagged Keap1 expressed in HEK293T cells assessed as chemical modification of Cys-288 residue at 100 uM incubated for by LC-MS/MS analysis. It counts as cell-based. The following applies: HEK-293T. A digest of the protocol:
as §2

Experiment [17] can be described thus: Thiol reactivity using N-acetyl cysteine assessed as chemical shifts at 25 degC by NMR spectroscopy.
The target of experiment [18] is Kelch-like ECH-associated protein 1 (Mus musculus) (UniProt Q9Z2X8). Nature of the experiment: Binding affinity to mouse V5-tagged Keap1 expressed in HEK293T cells assessed as chemical modification of Cys-489 residue at 100 uM incubated for by LC-MS/MS analysis. The following applies: HEK-293T. It is filed as cell-based. The procedure, abridged: as §2
The target is the same in experiment [19]. Nature of the experiment: Binding affinity to recombinant mouse poly His-tagged Keap1 expressed in Escherichia coli assessed as chemical modification of Cys-257 residue incubated up to 24 hrs by LC-MS/MS analysis. The procedure, abridged: as §3
For experiment [20], the target named is T1, Nuclear factor erythroid 2-related factor 2 (Rattus norvegicus). The experiment is described as follows: Stabilization of NRF2 in rat H42E cells expressing ARE8L at 0.01 to 30 nM after 1 hr by Western blot analysis. It is filed as cell-based. The procedure, abridged:
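H4IIE-ARE8L cells exposed 1 h to the compound. Nrf2 protein accumulation detected by immunoblot. DMSO (0.5%) served as negative control and MG132 (10 μM) as positive control. Representative of n=3 independent experiments.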

For experiment [21], the target named is Glutathione S-transferase P (Homo sapiens) (UniProt P09211). Nature of the experiment: Binding affinity to recombinant human poly His-tagged GSTP1 expressed in Escherichia coli assessed as chemical modification at Cys-47 at 10:1 compound:protein molar ratio after 1 hr by LC-MS/MS analysis. A digest of the protocol:
as §3

Activity calls are given as the source filed them. No cut-off for these calls is given here.

By IC50 is commonly meant the concentration needed to halve the response being measured.

Glutathione S-transferase P (Homo sapiens), sequence (P09211 2-210 limits assumed): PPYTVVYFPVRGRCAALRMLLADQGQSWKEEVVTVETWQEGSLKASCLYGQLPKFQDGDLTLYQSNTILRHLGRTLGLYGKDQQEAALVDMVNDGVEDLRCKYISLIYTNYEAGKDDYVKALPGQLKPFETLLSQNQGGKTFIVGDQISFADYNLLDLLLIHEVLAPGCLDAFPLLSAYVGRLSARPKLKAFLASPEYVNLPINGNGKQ
Kelch-like ECH-associated protein 1 (Mus musculus), sequence (Q9Z2X8 whole entry): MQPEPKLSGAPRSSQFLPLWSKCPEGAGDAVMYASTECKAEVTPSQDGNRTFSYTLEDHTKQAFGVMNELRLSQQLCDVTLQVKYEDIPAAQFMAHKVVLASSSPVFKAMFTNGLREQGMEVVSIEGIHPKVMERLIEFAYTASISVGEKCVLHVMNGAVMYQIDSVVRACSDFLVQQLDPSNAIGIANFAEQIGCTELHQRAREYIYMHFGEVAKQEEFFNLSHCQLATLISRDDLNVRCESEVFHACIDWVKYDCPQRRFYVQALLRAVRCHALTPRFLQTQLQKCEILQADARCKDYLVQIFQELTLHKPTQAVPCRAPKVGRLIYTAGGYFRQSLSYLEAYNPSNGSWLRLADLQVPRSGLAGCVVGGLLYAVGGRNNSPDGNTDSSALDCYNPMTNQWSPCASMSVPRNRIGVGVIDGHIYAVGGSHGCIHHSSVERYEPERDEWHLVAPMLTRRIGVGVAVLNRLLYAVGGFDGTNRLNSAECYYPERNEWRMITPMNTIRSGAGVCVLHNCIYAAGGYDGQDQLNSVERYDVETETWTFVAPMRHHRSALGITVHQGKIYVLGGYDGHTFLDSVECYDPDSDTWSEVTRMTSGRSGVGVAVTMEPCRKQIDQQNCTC

`COC(=O)[C@]12CCC(C)(C)C[C@H]1[C@H]1C(=O)C=C3[C@@]4(C)CCC(=O)C(C)(C)[C@@H]4CC[C@@]3(C)[C@]1(C)CC2`: the CD in [1] was determined as 1.2 µM.

As for `COC(=O)[C@]12CCC(C)(C)C[C@H]1[C@H]1C(=O)C=C3[C@@]4(C)[C@H]5O[C@H]5C(=O)C(C)(C)[C@@H]4CC[C@@]3(C)[C@]1(C)CC2`, the Activity entry in experiment [2] was “Dose-dependent effect”. Further, the CD in experiment [1] worked out at 15.4 µM.

Take `COC(=O)[C@]12CCC(C)(C)C[C@H]1[C@H]1C(=O)C=C3[C@@]4(C)[C@H]5O[C@@]5(C#N)C(=O)C(C)(C)[C@@H]4CC[C@@]3(C)[C@]1(C)CC2`: the outcome in [3], in experiment [4], in [10], in experiment [11], in experiment [16] and in experiment [18] was Active. Further, the Activity entry in experiment [5] is “Dose-dependent effect”; in experiment [7] it was 5.15 ppm; in [9], “Dose-dependent effect”; in experiment [13] it was “Dose-dependent effect”; in experiment [14], “Dose-dependent effect”; in experiment [15], “Dose-dependent effect”. Further, in experiment [19], the Activity entry is “Dose-dependent effect”. In addition, in experiment [6], the IC50 came to 4300 nM. In addition, the outcome in [8], in experiment [12] and in experiment [17] was inactive. Besides, the CD in experiment [1] was 0.002 µM.

Turning to `COC(=O)[C@]12CCC(C)(C)C[C@H]1[C@H]1C(=O)C=C3[C@@]4(C)CC[C@H](OC(C)=O)C(C)(C)[C@@H]4CC[C@@]3(C)[C@]1(C)CC2`, in [1], the CD came to 17.6 µM.

Turning to `COC(=O)[C@]12CCC(C)(C)C[C@H]1[C@H]1C(=O)C=C3[C@@]4(C)CC(C#N)C(=O)C(C)(C)[C@@H]4CC[C@@]3(C)[C@]1(C)CC2` (some centres undefined), the outcome in experiment [7] and in experiment [12] was inactive. Besides, the CD in experiment [1] worked out at 0.009 µM.

With `COC(=O)[C@]12CCC(C)(C)C[C@H]1[C@H]1C(=O)C=C3[C@@]4(C)C=CC(=O)C(C)(C)[C@@H]4CC[C@@]3(C)[C@]1(C)CC2`, in [2], the Activity result was “Dose-dependent effect”. The CD in experiment [1] is 0.9 µM.

As for `COC(=O)[C@]12CCC(C)(C)C[C@H]1[C@H]1C(=O)C=C3[C@@]4(C)C=C(C#N)C(=O)C(C)(C)[C@@H]4CC[C@@]3(C)[C@]1(C)CC2` [BARDOXOLONE METHYL], the outcome in experiment [5], in experiment [9], in experiment [13], in experiment [14], in experiment [15] and in experiment [19] was inactive. The IC50 in experiment [6] came to 1400 nM. Moreover, the outcome in experiment [20] and in experiment [21] was Active. Besides, the Activity was determined as 5.85 ppm in experiment [12] and 5.81 ppm in [17]. Moreover, the CD in [1] came to 0.0005 µM.
